# Experimental data taken from PMC10549240 (RSC Chemical Biology, 2023).
# Legend:
# Bio-PepK-StA [1] = assay type: binding; details: C-terminal truncation of Fluo-PepE, Fig. 3A
# In short: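 Fluorescein-labelled PepE variants truncated at the C-terminus (50 nM in water) were mixed 1:1 with serial dilutions of biotin-PepK/streptavidin complex starting at 20 μM. No activation was used. Fluorescence polarization was measured after 30 min (485 nm excitation, 535 nm emission). The read-out was the Δpolarization relative to samples without biotinylated peptide/streptavidin.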
# Bio-PepK-StA [2] = assay: Flupol binding assay after Bind&Bite reaction; details: covalently stabilized by Bind&Bite, Fig. 3B
# In short: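 Equal volumes were mixed with serially diluted biotin-PepK/streptavidin complex starting at 20 μM. Fluorescence polarization was read after 30 min (ex 485/em 535 nm). The read-out was Δpolarization versus samples without biotinylated peptide/streptavidin.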
# Env(wt) = assay: Bind&Bite reaction with Env; set-up: species or system HIV-1; details: DMEM with 10% FCS
# In short: (§1)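 Env trimers (wild-type or C-terminal G4S-PepK fusion) were expressed in FreeStyle 293-F cells and lectin-purified. Biotinylated PepE was either activated in situ (7.1 μM with 71 μM EDC and 177.5 μM NHS, 30 min RT) or used as pre-activated, HPLC-purified NHS ester. It was added 1:10 to Env at 71 nM final in DMEM/10% FCS, giving final peptide 710, 71, 7.1 or 0.71 nM. Mixtures were incubated 30 min RT, run on reducing 10% SDS-PAGE, and blotted. Blots were probed with streptavidin-HRP or goat anti-gp120/anti-goat HRP, with ECL detection.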
# Env-PepK = assay: Bind&Bite reaction with Env-PepK in DMEM/10% FCS, SDS-PAGE and Western Blot; set-up: species or system HIV-1; details: Env-PepK 71 nM in DMEM with 10% FCS; 30 min RT; streptavidin-HRP blot
# In short: as §1
Substance,affinity of the non-covalent interaction with full-length PepK (Bio-PepK-StA [1]),further results
Fluo-Aoa-EIAALEREIAALEREIAALE-NH2 [PepE(-1C)],very similar to full-length PepE,–
Fluo-Aoa-EIAALEREIAALEREIAAL-NH2 [PepE(-2C)],very similar to full-length PepE,–
Ac-EIAALEREIAALEREIAALER-Aoa-Aoa-Lys(Bio)-NH2 [PepE-Bio],–,"off-target reaction with other components of the medium, in situ activated (Env(wt); in situ activated (EDC/NHS), Fig. 4C): considerable off-target reaction; off-target reactions, pre-activated, purified (Env(wt); pre-activated, purified PepE-Bio, Fig. 4D): largely eliminated; reaction with the PepK tag of Env-PepK (Env-PepK): selective reaction"

# Continued, in another order:
affinity of the non-covalent interaction with full-length PepK (Bio-PepK-StA [1]),Substance,further results
complete loss of binding,Fluo-Aoa-EIAALEREIAALER-NH2 [PepE(-7C)],concentrations at which the peptide binds to full-length PepK (Bio-PepK-StA [2]): submicromolar
complete loss of binding,Fluo-Aoa-EIAALEREIAALERE-NH2 [PepE(-6C)],–
